How the values were obtained:
[1] = molecular target: T1, Nuclear receptor ROR-gamma (Homo sapiens, UniProt P51449); experiment: Inverse agonist activity at pSG5GAL4-DBD/LBD fused human RORgamma receptor expressed in COS7 cells co-expressing 5 copies of GAL4 response element after 18 hrs by luciferase reporter gene based assay; assay type: cell-based
T1 sequence (P51449 whole entry): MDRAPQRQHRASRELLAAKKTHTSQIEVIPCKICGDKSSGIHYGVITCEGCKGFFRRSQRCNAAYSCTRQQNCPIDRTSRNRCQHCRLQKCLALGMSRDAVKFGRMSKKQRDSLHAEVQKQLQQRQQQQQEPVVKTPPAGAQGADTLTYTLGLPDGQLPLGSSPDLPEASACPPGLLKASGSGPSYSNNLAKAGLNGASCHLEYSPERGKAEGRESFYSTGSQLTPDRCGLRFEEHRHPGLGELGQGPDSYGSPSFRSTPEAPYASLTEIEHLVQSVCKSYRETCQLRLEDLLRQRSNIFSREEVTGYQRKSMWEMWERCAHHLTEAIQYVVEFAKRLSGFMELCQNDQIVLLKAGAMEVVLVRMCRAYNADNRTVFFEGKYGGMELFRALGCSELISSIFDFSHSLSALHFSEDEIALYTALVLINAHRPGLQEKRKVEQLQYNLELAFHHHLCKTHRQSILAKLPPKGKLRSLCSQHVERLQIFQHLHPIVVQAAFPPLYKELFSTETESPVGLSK

[2] = Stability in mouse microsomes assessed as unbound intrinsic clearance; assay type: ADME, Microsome
How it was run: (§1)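 Unbound intrinsic clearance measured in human and mouse liver microsomes, expressed in L/h/kg. Values are geometric means of at least two separate runs.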

[3] = Stability in human microsomes assessed as unbound intrinsic clearance; assay type: ADME, Microsome; how it was run: as §1
Mus musculus = experiment: Immunosuppressive activity in po dosed PLP (139 to 151 residues)-induced experimental autoimmune encephalomyelitis mouse model assessed as incidence of disease administered twice starting from immunization relative to control; assay type: functional
How it was run: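 EAE induced in mice by immunization with proteolipid protein peptide PLP139-151; ascending paralysis develops 10–12 days post-immunization. Compound dosed orally b.i.d. starting from immunization. Disease onset/incidence scored relative to control.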

[4] = molecular target: T1, Nuclear receptor ROR-gamma; experiment: Inverse agonist activity at RORgamma in human CD4+ T cells assessed as inhibition of IL17A secretion after 72 hrs by ELISA; assay type: cell-based, CD4+ve Th

With CNC(=O)[C@@H]1CCCN1S(=O)(=O)c1ccc(Cl)c(COc2cccc3c(OCc4ccccc4)cc(C)nc23)c1Cl the EC50 [1] was 0.88 µM, the CL free [2] was 109 L/h/kg and the CL free [3] was 28 L/h/kg.
In the case of CCCCCCCCc1ccc(CCC(N)(CO)CO)cc1 [FINGOLIMOD], the Activity (Mus musculus) is reported as 0%.
Cc1cc(C(F)(F)F)c2cccc(OCc3c(Cl)ccc(S(=O)(=O)N4CCCC4)c3Cl)c2n1 gave a CL free [2] of 58 L/h/kg and a CL free [3] of 14 L/h/kg.
Compound CNC(=O)[C@@H]1CCCN1S(=O)(=O)c1ccc(Cl)c(COc2cccc3c(-c4cccnc4)cc(C)nc23)c1Cl has an EC50 [4] of 1.01 µM, an EC50 [1] of 0.1 µM and a CL free [2] of 42 L/h/kg. The CL free [3] was 14 L/h/kg.
With Cc1cc(C(F)(F)F)c2cccc(OCc3c(Cl)ccc(S(=O)(=O)N4C[C@@H](C)O[C@@H](C)C4)c3Cl)c2n1 the EC50 [1] was 0.22 µM, the CL free [2] was 56 L/h/kg and the CL free [3] was 19 L/h/kg.
In the case of Cc1cc(C(F)(F)F)c2cccc(OCc3c(Cl)ccc(S(=O)(=O)N4CCC(C#N)CC4)c3Cl)c2n1, the EC50 [1] is reported as 0.76 µM, the CL free [2] is reported as 103 L/h/kg and the CL free [3] is reported as 26 L/h/kg.
Compound CNC(=O)[C@@H]1CCCN1S(=O)(=O)c1ccc(Cl)c(COc2cccc3c(OCc4ccccc4)cc(C(C)C)nc23)c1Cl has a CL free [2] of 73 L/h/kg and a CL free [3] of 40 L/h/kg.
CCN(c1ccc(C(O)(C(F)(F)F)C(F)(F)F)cc1)S(=O)(=O)c1ccccc1 gave an EC50 [4] of 0.93 µM and an EC50 [1] of 1.08 µM.
CNC(=O)[C@@H]1CCCN1S(=O)(=O)c1ccc(Cl)c(COc2cccc3c(-c4cncn4C)cc(C)nc23)c1Cl gave an EC50 [4] of 1.39 µM, an EC50 [1] of 1.51 µM and a CL free [2] of 7 L/h/kg. The CL free [3] was 2 L/h/kg.
Work on CNC(=O)[C@@H]1CCCN1S(=O)(=O)c1ccc(Cl)c(COc2cccc3c(-c4ccncc4)cc(C(C)C)nc23)c1Cl yielded an EC50 [4] of 1.83 µM, an EC50 [1] of 0.22 µM and a CL free [2] of 38 L/h/kg. It also gave a CL free [3] of 20 L/h/kg.
For Cc1cc(C(F)(F)F)c2cccc(OCc3c(Cl)ccc(S(=O)(=O)N4CCCCC4)c3Cl)c2n1, the CL free [2] was 60 L/h/kg and the CL free [3] was 14 L/h/kg.
Compound COC[C@@H]1CCCN1S(=O)(=O)c1ccc(Cl)c(COc2cccc3c(C(F)(F)F)cc(C)nc23)c1Cl has an EC50 [4] of 0.16 µM, an EC50 [1] of 0.16 µM and a CL free [2] of 97 L/h/kg. It also gave a CL free [3] of 27 L/h/kg.
CNC(=O)[C@@H]1CCCN1S(=O)(=O)c1ccc(Cl)c(COc2cccc3c(-n4ccnc4)cc(C)nc23)c1Cl showed an EC50 [4] of 3 µM, an EC50 [1] of 1.36 µM and a CL free [2] of 16 L/h/kg. It also gave a CL free [3] of 2 L/h/kg.
Work on CNC(=O)[C@@H]1CCCN1S(=O)(=O)c1ccc(Cl)c(COc2cccc3c(C(F)(F)F)cc(C)nc23)c1Cl yielded a CL free [2] of 83 L/h/kg and a CL free [3] of 15 L/h/kg.
For Cc1cc(C(F)(F)F)c2cccc(OCc3c(Cl)ccc(S(=O)(=O)N4CCC[C@H]4C(=O)O)c3Cl)c2n1, the EC50 [1] was 1.39 µM, the CL free [2] was 0.8 L/h/kg and the CL free [3] was 0.5 L/h/kg.
CCc1cc(C(F)(F)F)c2cccc(OCc3c(Cl)ccc(S(=O)(=O)N4CCC[C@H]4C(=O)NC)c3Cl)c2n1 gave an EC50 [4] of 0.21 µM, an EC50 [1] of 0.35 µM and a CL free [2] of 77 L/h/kg. For the same compound, the CL free [3] was 18 L/h/kg.
CNC(=O)[C@@H]1CCCN1S(=O)(=O)c1ccc(Cl)c(COc2cccc3c(-c4nccn4C)cc(C)nc23)c1Cl showed an EC50 [1] of over 10 µM, a CL free [2] of 55 L/h/kg and a CL free [3] of 7 L/h/kg.
CNC(=O)[C@@H]1CCCN1S(=O)(=O)c1ccc(Cl)c(COc2cccc3c(C(F)(F)F)cc(C(C)C)nc23)c1Cl showed an EC50 [4] of 0.77 µM, an EC50 [1] of 0.17 µM and a CL free [2] of 98 L/h/kg. For the same compound, the CL free [3] was 30 L/h/kg.
Cc1cc(C(F)(F)F)c2cccc(OCc3c(Cl)ccc(S(=O)(=O)N4CCC[C@H]4CO)c3Cl)c2n1 showed an EC50 [4] of 0.83 µM, an EC50 [1] of 0.96 µM and a CL free [2] of 98 L/h/kg. The CL free [3] was 15 L/h/kg.
For CNC(=O)[C@@H]1CCCN1S(=O)(=O)c1ccc(Cl)c(COc2cccc3c(-c4ccccn4)cc(C)nc23)c1Cl, the CL free [2] was 44 L/h/kg and the CL free [3] was 11 L/h/kg.
CNC(=O)[C@@H]1CCCN1S(=O)(=O)c1ccc(Cl)c(COc2cccc3c(-n4ccnc4)cc(C(F)(F)F)nc23)c1Cl showed an EC50 [4] of 3.32 µM, an EC50 [1] of 0.17 µM and a CL free [2] of 8 L/h/kg. It also gave a CL free [3] of 1 L/h/kg.
Cc1cc(C(F)(F)F)c2cccc(OCc3c(Cl)ccc(S(=O)(=O)N4CCC[C@H]4C(N)=O)c3Cl)c2n1 gave an EC50 [4] of 0.47 µM, an EC50 [1] of 0.44 µM and a CL free [2] of 756 L/h/kg. It also gave a CL free [3] of 10 L/h/kg.
For CNC(=O)[C@@H]1CCCN1S(=O)(=O)c1cccc(COc2cccc3c(C(F)(F)F)cc(C)nc23)c1, the EC50 [1] was over 10 µM, the CL free [2] was 46 L/h/kg and the CL free [3] was 3 L/h/kg.
Compound Cc1cc(C(F)(F)F)c2cccc(OCc3c(Cl)ccc(S(=O)(=O)N4CCC(CCO)CC4)c3Cl)c2n1 has an EC50 [1] of 0.39 µM, a CL free [2] of 65 L/h/kg and a CL free [3] of 22 L/h/kg.
In the case of CNC(=O)[C@@H]1CCCN1S(=O)(=O)c1ccc(Cl)c(COc2cccc3c(-n4ccnc4)cc(C(C)C)nc23)c1Cl, the EC50 [1] is reported as 0.52 µM, the CL free [2] is reported as 8 L/h/kg and the CL free [3] is reported as 2 L/h/kg.
CNC(=O)[C@@H]1CCCN1S(=O)(=O)c1ccc(Cl)c(COc2cccc3c(-c4ccccc4)cc(C)nc23)c1Cl showed an EC50 [4] of 0.89 µM and an EC50 [1] of 0.32 µM.
Work on CNC(=O)[C@@H]1CCCN1S(=O)(=O)c1ccc(Cl)c(COc2cccc3c(-c4ccncc4)cc(C)nc23)c1Cl yielded a CL free [2] of 33 L/h/kg and a CL free [3] of 13 L/h/kg.
In the case of Cc1cc(C(F)(F)F)c2cccc(OCc3c(Cl)ccc(S(=O)(=O)N4CC[C@@H](N(C)C)C4)c3Cl)c2n1, the EC50 [1] is reported as 0.91 µM, the CL free [2] is reported as 52 L/h/kg and the CL free [3] is reported as 10 L/h/kg.

Source: ChEMBL document CHEMBL4665652, “Discovery of novel quinoline sulphonamide derivatives as potent, selective and orally active RORγ inverse agonists” (Bioorg Med Chem Lett, 2019)
